Data set [1] is described as follows: Metabolic stability in baboon plasma assessed as unchanged radioligand at 12 mins by HPLC. It is filed as ADME, cell-free. To be noted: papio anubis, read-out: Stability. The gist of the method: (§1)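 Arterial blood sampled at 2, 6, 12, 30, 60 and 90 min post-injection and spun; 0.5 ml plasma mixed with 0.7 ml acetonitrile, vortexed, centrifuged 14,000 rpm 4 min. Supernatant run on reverse-phase ODS HPLC (acetonitrile/0.1 M ammonium formate 35:65, 2 ml/min) with radioactivity detection. Parent percentage corrected for background and decay; QC tracer sample injected at start and end.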

Data set [2] is described as follows: Metabolic stability in baboon plasma assessed as unchanged radioligand at 60 mins by HPLC. Particulars: papio anubis, read-out: Stability; call rule not given here. It is filed as ADME, cell-free. An outline of the steps:
as §1

Data set [3] is described as follows: Drug uptake in baboon amygdala at 5 mCi, iv measured during 90 mins. It is filed as ADME, organism-based. To be noted: papio anubis, in vivo, 1.5 h. The gist of the method:
(§2)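 Fasted baboon immobilized with ketamine (10 mg/kg, im), then anesthetized with 1.5–2.0% isoflurane by endotracheal tube and kept at 37 °C. A 10 min transmission scan preceded tracer. Tracer given as 5 ± 1 mCi iv bolus (S.A. 2300 ± 250 Ci/mmol). Emission collected 90 min in 3-D mode on HR+ PET. Arterial samples (30 over 90 min) gave the input function.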

Data set [4] is described as follows: Drug uptake in baboon prefrontal cortex at 5 mCi, iv measured during 90 mins. In kind it is ADME, organism-based. Particulars: papio anubis, in vivo, 1.5 h. An outline of the steps:
as §2

The nature of data set [5]: Metabolic stability in baboon plasma assessed as unchanged radioligand at 2 mins by HPLC. Particulars: papio anubis, read-out: Stability. In kind it is ADME, cell-free. An outline of the steps:
as §1

Data set [6] can be described thus: Drug uptake in baboon parahippocampal gyrus at 5 mCi, iv measured during 90 mins. It is filed as ADME, organism-based. To be noted: papio anubis, in vivo, 1.5 h. The gist of the method: as §2
Data set [7] is described as follows: Drug uptake in baboon cerebellum at 5 mCi, iv measured during 90 mins. To be noted: papio anubis, in vivo, 1.5 h. It is filed as ADME, organism-based. The gist of the method:
as §2

Data set [8] in a line: Metabolic stability in baboon plasma assessed as unchanged radioligand at 30 mins by HPLC. In kind it is ADME, cell-free. To be noted: papio anubis, read-out: Stability. The gist of the method: as §1
Data set [9] in a line: Metabolic stability in baboon plasma assessed as unchanged radioligand at 90 mins by HPLC. Particulars: papio anubis, read-out: Stability. In kind it is ADME, cell-free. The gist of the method:
as §1

Data set [10] is described as follows: Drug uptake in baboon temporal cortex at 5 mCi, iv measured during 90 mins. To be noted: papio anubis, in vivo, 1.5 h. It is filed as ADME, organism-based. The gist of the method:
as §2

Data set [11] in a line: Fraction unbound in human plasma by HPLC. In kind it is ADME, cell-free.
A short description of data set [12]: Fraction unbound in baboon plasma by HPLC. In kind it is ADME, cell-free. To be noted: papio anubis.
A short description of data set [13]: Metabolic stability in baboon plasma assessed as unchanged radioligand at 4 mins by HPLC. In kind it is ADME, cell-free. To be noted: papio anubis, read-out: Stability.
Data set [14] can be described thus: Drug uptake in baboon anterior cingulate at 5 mCi, iv measured during 90 mins. It is filed as ADME, organism-based. To be noted: papio anubis, in vivo, 1.5 h. An outline of the steps: as §2
Data set [15] is described as follows: Drug uptake in baboon hippocampus at 5 mCi, iv measured during 90 mins. It is filed as ADME, organism-based. Particulars: papio anubis, in vivo, 1.5 h. An outline of the steps: as §2
Data set [16] is described as follows: Drug uptake in baboon striatum at 5 mCi, iv measured during 90 mins. In kind it is ADME, organism-based. To be noted: papio anubis, in vivo, 1.5 h. An outline of the steps: as §2
Data set [17] can be described thus: Drug uptake in baboon pareital cortex at 5 mCi, iv measured during 90 mins. It is filed as ADME, organism-based. Particulars: papio anubis, in vivo, 1.5 h. The gist of the method: as §2

As for `COc1ccc(S(=O)(=O)Nc2cc(Cl)cc(Cl)c2O[11CH3])cc1N1CCNCC1`, the remaining at 0.2 h in data set [1] worked out at 71%. For the same molecule, in data set [2], the remaining at 1 h worked out at 32%. Moreover, the Drug uptake entry in data set [3] is reported as “Active”; in data set [4], “Not Active”; in data set [6] it was “Active”; in [7] it was “Not Active”; in data set [10], “Active”; in data set [14] it was “Not Active”. The Drug uptake result in data set [15] is listed as “Active”; in data set [16], “Not Active”; in data set [17], “Active”. Besides, the remaining at 2 min in data set [5] amounted to 99%. Moreover, in [8], the remaining at 0.5 h is 45%. Also, the remaining at 1.5 h in data set [9] worked out at 27%. In addition, the fraction unbound in data set [11] was 0.01; in [12] it was 0.05. The remaining at 4 min in data set [13] was determined as 94%.
